Measurements from different studies.
Compare with care: the assays were run in different laboratories. pIC50: −log10 of the molar value. Converted amounts (≈) assume the structure as drawn.

CCOC(=O)c1cc(-c2cccc(NC(=O)Nc3ccc(Cl)c(Cl)c3)c2)on1  MIC (Klebsiella pneumoniae; microbial growth, broth dilution; BAA1705): > 64 µg/mL
COc1c2c(cc3c1OCO3)[C@]13C=C[C@H](OC)C[C@@H]1[N@](C2)C[C@H]3OC(=O)c1ccco1  pIC50 (HT-29; cell growth or viability, WST-1): < 5.00
N#CCc1c[nH]c2ccccc12  EC90 (Cryptosporidium parvum; parasite growth; HCT-8; 24 h, intracellular): 1230 µM
Cc1ccc(CN2C(=O)/C(=N\NC(=O)c3cc4ccccc4[nH]3)c3ccccc32)cc1  pIC50 (HT-29; cell growth or viability): 5.61
COC(=O)c1cc(-c2cccc(NC(=O)Nc3ccc(F)c(F)c3)c2)on1  MIC (Klebsiella pneumoniae; microbial growth, broth dilution; BAA1705): > 64 µg/mL
C1CCNCC1  activity vs control (Cryptosporidium parvum; parasite growth, imaging; HCT-8; 1 mM, 24 h, intracellular): 104%
COC(=O)c1cc(-c2cccc(NC(=S)NC3CCCCC3)c2)on1  MIC (Klebsiella pneumoniae; microbial growth, broth dilution; BAA1705): > 64 µg/mL
O=C(N/N=C1\C(=O)N(Cc2ccccc2)c2ccccc21)c1cc2ccccc2[nH]1  inhibition (HT-29; cell growth or viability; 30 µM): 92.7%
CC(C)CCCCCCCCCCCCc1cc(O)cc(O)c1  pIC50 (Streptococcus pneumoniae; microbial growth): 4.11
O=C(Nc1cccc(-c2cc(C(=O)O)no2)c1)Nc1ccc(Cl)c(Cl)c1  MIC (Klebsiella pneumoniae; microbial growth, broth dilution; BAA1705): > 64 µg/mL
CO[C@H]1/C=C/O[C@@]2(C)Oc3c(C)c(O)c4c(O)c(c(/C=N/N5CCN(C)CC5)c(O)c4c3C2=O)NC(=O)/C(C)=C\C=C\[C@H](C)[C@H](O)[C@@H](C)[C@@H](O)[C@@H](C)[C@H](OC(C)=O)[C@@H]1C  MIC (Mycobacterium tuberculosis variant bovis BCG; microbial growth; BCG; 7 days): 0.1 µg/mL (≈ 0.122 µM)
C=CC(c1ccc(-c2ccc(O)cc2)cc1)n1ccnc1 (stereo not drawn)  MIC50 (Mycobacterium tuberculosis variant bovis BCG; microbial growth; BCG): > 50 µM
COC(=O)c1cc(-c2cccc(NC(=O)Nc3ccc(Cl)cc3Cl)c2)on1  MIC (Klebsiella pneumoniae; microbial growth, broth dilution; BAA1705): > 64 µg/mL
COc1ccc2c(c1)/C(=N/NC(=O)c1cc3ccccc3[nH]1)C(=O)N2Cc1ccccc1  inhibition (HT-29; cell growth or viability; 30 µM): 94%
COC(=O)c1cc(-c2cccc(NC(=O)Nc3ccc(Cl)c(C(F)(F)F)c3)c2)on1  MIC (Klebsiella pneumoniae; microbial growth, broth dilution; BAA1705): > 64 µg/mL
CC(C)C(C)CCCCCCCCCCCc1cc(O)cc(O)c1 (stereo not drawn)  pIC50 (Streptococcus pneumoniae; microbial growth): 4.32
N#Cc1ccc(CN2C(=O)/C(=N\NC(=O)c3cc4ccccc4[nH]3)c3ccccc32)cc1  pIC50 (HT-29; cell growth or viability): 5.09
COC(=O)c1cc(-c2cccc(NC(=O)Nc3ccc(C(F)(F)F)cc3)c2)on1  MIC (Klebsiella pneumoniae; microbial growth, broth dilution; BAA1705): > 64 µg/mL
O=C(N/N=C1\C(=O)N(Cc2ccccc2)c2ccc(F)cc21)c1cc2ccccc2[nH]1  pIC50 (HT-29; cell growth or viability): 5.46
CCC1(c2ccc(N)cc2)CCC(=O)NC1=O (stereo not drawn)  pIC50 (A2780; cell growth or viability, CCK-8; 48 h): < 4.30
O=C(N/N=C1\C(=O)N(Cc2ccc(Cl)cc2)c2ccccc21)c1cc2ccccc2[nH]1  pIC50 (HT-29; cell growth or viability): 5.58
CCCCCCCCCCCCCCCCCCCCc1cc(O)cc(O)c1  pIC50 (Streptococcus pneumoniae; microbial growth): < 3.70
O=C(N/N=C1\C(=O)N(Cc2ccccc2)c2ccc(Cl)cc21)c1cc2ccccc2[nH]1  pIC50 (Swiss-3T3; cell growth or viability; 72 h): 5.46
CC(C)CCCCCCCCCCCCCCc1cc(O)cc(O)c1  pIC50 (Streptococcus pneumoniae; microbial growth): 4.33
